Reference: publication PMC10772668 (Clinical and Translational Science, 2023)

Tests used:
[1] = Safety, TEAEs, SAD; format: in vivo, human
Outline: (§1)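 Safety population: all participants exposed to study drug, followed from first dose to the end‑of‑study visit. Assessments covered physical and neurological exams, AEs, SAEs and AESIs (seizure, ALT ≥2×ULN, QTc ≥500 ms, pregnancy, overdose). Lab, vital‑sign and 12‑lead/Holter ECG abnormalities were also recorded. Coding used MedDRA 23.1 (part 1) or 24.0 (part 2), with severity graded 1–4 per FDA guidance. Counts were summarised per dose group, with placebo pooled.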

[2] = Safety, TEAEs, PK‐CSF; format: in vivo, human; conditions: for ALT increase (AESI), one participant: PK‐CSF 10 mg
Outline: as §1

[3] = molecular target: T1, RIPK1 (Homo sapiens, UniProt Q13546); assay: In vitro inhibition of RIPK1 activity in human PBMCs; format: cell-based
T1 sequence (Q13546 1-671): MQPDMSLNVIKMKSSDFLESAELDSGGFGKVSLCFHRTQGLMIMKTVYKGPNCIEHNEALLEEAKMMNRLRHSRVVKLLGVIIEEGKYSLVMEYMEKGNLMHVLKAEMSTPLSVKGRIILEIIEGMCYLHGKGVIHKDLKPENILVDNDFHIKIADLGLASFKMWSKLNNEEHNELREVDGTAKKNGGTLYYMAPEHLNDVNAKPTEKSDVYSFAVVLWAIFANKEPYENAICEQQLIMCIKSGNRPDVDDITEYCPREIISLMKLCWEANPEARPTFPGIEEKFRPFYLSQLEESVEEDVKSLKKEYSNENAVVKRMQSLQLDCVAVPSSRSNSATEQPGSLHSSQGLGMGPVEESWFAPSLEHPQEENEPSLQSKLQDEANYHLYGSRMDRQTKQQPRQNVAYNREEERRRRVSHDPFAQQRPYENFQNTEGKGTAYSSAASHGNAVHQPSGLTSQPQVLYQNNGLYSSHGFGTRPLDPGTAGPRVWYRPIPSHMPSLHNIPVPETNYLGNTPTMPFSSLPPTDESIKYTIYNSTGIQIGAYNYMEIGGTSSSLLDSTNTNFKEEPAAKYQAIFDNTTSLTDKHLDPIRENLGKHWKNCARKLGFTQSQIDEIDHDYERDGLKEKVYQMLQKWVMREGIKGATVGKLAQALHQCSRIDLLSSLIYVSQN

[4] = Safety, TEAEs, MAD; format: in vivo, human
Outline: as §1

[5] = Plasma PK, SAD; format: in vivo, human; conditions: for CL/F, geometric mean (%CV): fasting
Outline: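 Healthy adults received a single fasted oral capsule dose (10–40 mg) or placebo; fasting was overnight ≥8 h and 2 h post‑dose. Plasma was sampled predose, at 10 postdose times on day 1 and once each on days 2 and 3, and quantified by HPLC‑MS (LLOQ 1 ng/mL). Cmax, Tmax, AUClast, AUC, t1/2z, CL/F and Vz/F were computed. Dose proportionality was tested with a linear model.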

[6] = Overall safety and tolerability, all study parts; format: in vivo, human
Outline: as §1

[7] = Plasma PK, MAD; format: in vivo, human; conditions: for half-life: T 1/2z; for Tmax: T max, median (range)
Outline: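 Oral capsules were given for 14 days (q.d. or b.i.d.) after an overnight fast of ≥8 h, with 2 h fasting post‑dose. Plasma was sampled predose and at 10–11 postdose times on days 1 and 14, predose on days 2, 3, 5, 7 and 11, and once on days 15–17. Quantification was by HPLC‑MS (LLOQ 1 ng/mL). AUCtau used tau 12 h (b.i.d.) or 24 h (q.d.). Accumulation was assessed by a linear model on log ratio and steady state by a nonlinear model on Ctrough.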

[8] = both, human, plasma, oral, 10 mg
[9] = both, human, plasma, oral, 20 mg
[10] = both, human, plasma, oral, 30 mg
[11] = both, human, plasma, oral, 40 mg

CC(C)(C(=O)N1CCOc2c(C#N)cncc2C1)C(F)F [SAR443820]
Any TEAE, n (%) ([1]; SAD 10 mg (n = 6)): 2 (33.3) n (%)
Any grade ≥3 TEAE, n (%) ([1]; SAD 10 mg (n = 6)): 0 n (%)
Any treatment‐emergent AESI, n (%) ([1]; SAD 10 mg (n = 6)): 0 n (%)
Any treatment‐emergent SAE, n (%) ([1]; SAD 10 mg (n = 6)): 0 n (%)
Any TEAE, n (%) ([1]; SAD 20 mg (n = 6)): 1 (16.7) n (%)
Any grade ≥3 TEAE, n (%) ([1]; SAD 20 mg (n = 6)): 0 n (%)
Any treatment‐emergent AESI, n (%) ([1]; SAD 20 mg (n = 6)): 0 n (%)
Any treatment‐emergent SAE, n (%) ([1]; SAD 20 mg (n = 6)): 0 n (%)
Any TEAE, n (%) ([1]; SAD 30 mg (n = 6)): 3 (50.0) n (%)
Any grade ≥3 TEAE, n (%) ([1]; SAD 30 mg (n = 6)): 0 n (%)
Any treatment‐emergent AESI, n (%) ([1]; SAD 30 mg (n = 6)): 0 n (%)
Any treatment‐emergent SAE, n (%) ([1]; SAD 30 mg (n = 6)): 0 n (%)
Any TEAE, n (%) ([1]; SAD 40 mg (n = 6)): 3 (50.0) n (%)
Any grade ≥3 TEAE, n (%) ([1]; SAD 40 mg (n = 6)): 0 n (%)
Any treatment‐emergent AESI, n (%) ([1]; SAD 40 mg (n = 6)): 0 n (%)
Any treatment‐emergent SAE, n (%) ([1]; SAD 40 mg (n = 6)): 0 n (%)
Any TEAE, n (%) ([2]; PK-CSF 10 mg (n = 6)): 4 (66.7) n (%)
Any grade ≥3 TEAE, n (%) ([2]; PK-CSF 10 mg (n = 6)): 0 n (%)
Any treatment‐emergent AESI, n (%) ([2]; PK-CSF 10 mg (n = 6)): 1 (16.7) n (%)
Any treatment‐emergent SAE, n (%) ([2]; PK-CSF 10 mg (n = 6)): 0 n (%)
Any TEAE, n (%) ([2]; PK-CSF 40 mg (n = 6)): 6 (100.0) n (%)
Any grade ≥3 TEAE, n (%) ([2]; PK-CSF 40 mg (n = 6)): 1 (16.7) n (%)
Any treatment‐emergent AESI, n (%) ([2]; PK-CSF 40 mg (n = 6)): 0 n (%)
Any treatment‐emergent SAE, n (%) ([2]; PK-CSF 40 mg (n = 6)): 1 (16.7) n (%)
ALT increase (AESI), one participant ([2]; day 2): 1.5 ULN
ALT increase (AESI), one participant ([2]; day 7 (end‐of‐study visit)): 2.4 ULN
IC50 [3]: 3.16 nM
Any TEAE, n (%) ([4]; MAD 10 mg QD (n = 8)): 4 (50.0) n (%)
Any grade ≥3 TEAE, n (%) ([4]; MAD 10 mg QD (n = 8)): 0 n (%)
Any treatment‐emergent AESI, n (%) ([4]; MAD 10 mg QD (n = 8)): 0 n (%)
Any treatment‐emergent SAE, n (%) ([4]; MAD 10 mg QD (n = 8)): 0 n (%)
Any TEAE, n (%) ([4]; MAD 15 mg BID (n = 8)): 6 (75.0) n (%)
Any grade ≥3 TEAE, n (%) ([4]; MAD 15 mg BID (n = 8)): 0 n (%)
Any treatment‐emergent AESI, n (%) ([4]; MAD 15 mg BID (n = 8)): 1 (12.5) n (%)
Any treatment‐emergent SAE, n (%) ([4]; MAD 15 mg BID (n = 8)): 0 n (%)
Concomitant AST increase, one participant ([4]; MAD 15 mg b.i.d.): 1.43 ULN
ALT increase (AESI), one participant ([4]; MAD 15 mg b.i.d., day 9): 2.29 ULN
ALT increase (AESI), one participant ([4]; MAD 15 mg b.i.d., day 15 (24 h post last dosing)): 2.71 ULN
Any TEAE, n (%) ([4]; MAD 20 mg BID (n = 8)): 4 (50.0) n (%)
Any grade ≥3 TEAE, n (%) ([4]; MAD 20 mg BID (n = 8)): 0 n (%)
Any treatment‐emergent AESI, n (%) ([4]; MAD 20 mg BID (n = 8)): 0 n (%)
Any treatment‐emergent SAE, n (%) ([4]; MAD 20 mg BID (n = 8)): 0 n (%)
Any TEAE, n (%) ([4]; MAD 20 mg QD (n = 8)): 3 (37.5) n (%)
Any grade ≥3 TEAE, n (%) ([4]; MAD 20 mg QD (n = 8)): 0 n (%)
Any treatment‐emergent AESI, n (%) ([4]; MAD 20 mg QD (n = 8)): 0 n (%)
Any treatment‐emergent SAE, n (%) ([4]; MAD 20 mg QD (n = 8)): 0 n (%)
CL/F, geometric mean (%CV) ([5]; SAD 10 mg single dose): 8.56 (37.8) L/h
CL/F, geometric mean (%CV) ([5]; SAD 20 mg single dose): 8.28 (21.4) L/h
CL/F, geometric mean (%CV) ([5]; SAD 30 mg single dose): 12.3 (44.7) L/h
CL/F, geometric mean (%CV) ([5]; SAD 40 mg single dose): 7.72 (36.1) L/h
Dose proportionality of exposure ([5]; SAD between 10 mg and 40 mg): no major deviation from dose proportionality
Tmax ([5]; both, human, plasma, oral): 1 to 1.5 h
half-life ([5]; both, human, plasma, oral): 5.7 to 8 h
AUC(0-t) [5, 8]: 1120 ng·h/mL
Vd/F [5, 8]: 98.4 L
half-life [5, 8]: 7.97 h
Cmax [5, 9]: 241 ng/mL
Tmax [5, 9]: 1.5 h
Vd/F [5, 9]: 89.4 L
half-life [5, 9]: 7.48 h
Tmax [5, 10]: 1 h
Vd/F [5, 10]: 101 L
half-life [5, 10]: 5.7 h
Tmax [5, 11]: 1.5 h
Vd/F [5, 11]: 70.1 L
half-life [5, 11]: 6.29 h
Most common AEs ([6]; all study parts): dizziness (SAD) and headache (PK‐CSF and MAD)
Overall tolerability ([6]; healthy participants, single doses up to 40 mg, repeated doses up to 20 mg b.i.d. for 14 days): generally safe and well‐tolerated
CLss/F, geometric mean (%CV) ([7]; MAD 10 mg q.d., day 14): 7.08 (25.9) L/h
CLss/F, geometric mean (%CV) ([7]; MAD 15 mg b.i.d., day 14): 9.16 (30.0) L/h
CLss/F, geometric mean (%CV) ([7]; MAD 20 mg b.i.d., day 14): 9.27 (24.9) L/h
CLss/F, geometric mean (%CV) ([7]; MAD 20 mg q.d., day 14): 9.40 (22.2) L/h
Overall accumulation, C max and AUCtau ([7]; b.i.d. cohorts, day 14 vs day 1): around 1.5 fold
Cmax ([7]; both, human, plasma, oral, 10 mg, C max, geometric mean (%CV), MAD 10 mg q.d., day 14): 158 ng/mL
half-life ([7]; both, human, plasma, oral, 10 mg, geometric mean (%CV), MAD 10 mg q.d., day 14): 8.87 h
Tmax ([7]; both, human, plasma, oral, 10 mg, MAD 10 mg q.d., day 14): 1 h
half-life ([7]; both, human, plasma, oral, 15 mg, geometric mean (%CV), MAD 15 mg b.i.d., day 14): 7.21 h
Tmax ([7]; both, human, plasma, oral, 15 mg, MAD 15 mg b.i.d., day 1): 1 h
Tmax ([7]; both, human, plasma, oral, 15 mg, MAD 15 mg b.i.d., day 14): 1 h
half-life ([7]; both, human, plasma, oral, 20 mg, geometric mean (%CV), MAD 20 mg b.i.d., day 14): 7.37 h
half-life ([7]; both, human, plasma, oral, 20 mg, geometric mean (%CV), MAD 20 mg q.d., day 14): 8.53 h
Tmax ([7]; both, human, plasma, oral, 20 mg, MAD 20 mg b.i.d., day 14): 1 h
Tmax ([7]; both, human, plasma, oral, 20 mg, MAD 20 mg q.d., day 14): 2 h
